Measured values taken from PMC3889630 (European Journal of Clinical Pharmacology, 2013).
Entries after “also recorded” stand apart in the source; their conditions may differ. Where two headings read alike, the source gives them in different places.

What was measured:
HIV = conditions: stated in discussion, no reference given; cited from earlier work
[1] = type: in vivo, human
Procedure, shortened: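 Severe renal impairment group (CLcr <30 mL/min) and matched healthy group (>90 mL/min), n=8 each, took one fasted morning 50 mg tablet. Total DTG and DTG-glucuronide measured by validated LC-MS/MS after acetonitrile extraction. Non-compartmental parameters log-transformed and compared by ANCOVA (gender fixed; age, BMI covariates) as geometric LS mean ratio impaired/healthy with 90 % CI.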

[2] = Safety and tolerability after single 50 mg DTG dose; type: in vivo, human; conditions: both groups
Procedure, shortened: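 Open-label single-dose study in HIV-seronegative adults aged 18–70 y: 8 with severe renal impairment (24-h urine CLcr <30 mL/min) and 8 healthy (CLcr >90 mL/min), matched for gender, age (±5 y) and BMI (±25 %). Each took one 50 mg tablet in the morning, fasted, and stayed housed until the last PK sample. Clinical and laboratory safety checks throughout, plus follow-up 7–10 days post-dose.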

[3] = type: in vitro ADME, human
[4] = treatment-naïve subjects, SPRING-1; cited from earlier work
[5] = co-administration with darunavir/ritonavir, Phase 1 study; cited from earlier work
[6] = cited from earlier work
[7] = cited from earlier work; remark: listed apart in the source

Row | Compound | antiviral activity (HIV) | t1/2 ratio of DTG-Gluc to DTG ([1]; both groups of subjects) | glucuronide exposure relative to parent DTG based on molar ratios ([1]; renally-impaired population) | deaths or serious adverse events [2] | intensity of adverse events [2] | tolerability [2] | GLS mean unbound plasma DTG concentration lower in renal impaired subjects ([3]; 3-hour time point) | GLS mean unbound plasma DTG concentration lower in renal impaired subjects ([3]; 24-hour time point) | effect of renal impairment on DTG fraction unbound in plasma ([3]; severe renal impairment vs healthy) | reduction in DTG exposure between the 50 mg and 10 mg once-daily doses [4] | reduction of DTG trough concentration by DRV/r [5] | mean elimination half-life shorter in renal impairment compared to controls ([1]; 50 mg single oral dose) | correlation between creatinine clearance and DTG PK parameters ([1]; Pearson, p > 0.1) | Cmax ([1]; human, plasma, oral, 50 mg, Cmax, range of values, DTG, healthy subjects) | bound to plasma proteins [6] | share of DTG among drug-related components circulating in plasma [7] | renal elimination of unchanged drug ([7]; human)
1 | C[C@@H]1CCO[C@H]2Cn3cc(C(=O)NCc4ccc(F)cc4F)c(=O)c(O[C@@H]4O[C@H](C(=O)O)[C@@H](O)[C@H](O)[C@H]4O)c3C(=O)N12 [DTG-Gluc, DTG-glucuronide] | no antiviral activity | ~1 | < 10% | – | – | – | – | – | – | – | – | – | – | – | – | – | –
2 | C[C@@H]1CCO[C@H]2Cn3cc(C(=O)NCc4ccc(F)cc4F)c(=O)c(O)c3C(=O)N12 [DTG, Dolutegravir] | – | – | – | No deaths or serious adverse events | mild (Grade 1) | well tolerated | 14% | 49% | did not affect; also recorded: similar | 75% | 38% | 18% | No significant correlation | 820 to 3200 ng/mL | greater than 99% | > 97% | < 1 % of the dose
